Among the data in ChEMBL document CHEMBL1125376, “Class III antiarrhythmic activity of novel substituted 4-[(methylsulfonyl)amino]benzamides and sulfonamides” (J Med Chem, 1992) are APD60, Change and Vmax values, retold here.

For data set [1], the species on record is Canis familiaris. The data set is described as follows: Effect on the transmembrane potential of dog Purkinje fibers paced at a basic cycle length of stimulation of 1000 ms, repolarization time to -60 mV. It counts as functional. Particulars: Canis lupus familiaris; Purkinje fiber. In outline: (§1)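 Purkinje fiber bundles were taken from pentobarbital-anesthetized mongrel dogs. They were superfused at 37.5-38.0 °C with Tyrode's (mM: NaCl 138, KCl 4, CaCl2 2, NaHCO3 24, MgCl2 0.5, Na2HPO4 1.8, dextrose 5) gassed with 95% O2-5% CO2, pH 7.3-7.4. Stimulation used 2.0 ms pulses at twice threshold. Fibers were equilibrated ≥1 h before drug. Action potentials were recorded at 4-6 sites and averaged per fiber.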

The species named for data set [2] is Canis familiaris. The data set is described as follows: Effect on the transmembrane potential of dog Purkinje fibers paced at a basic cycle length of stimulation of 300 ms, repolarization time to -60 mV. It counts as functional. Conditions: Canis lupus familiaris; Purkinje fiber. In outline: as §1
Data set [3] is filed under the species Canis familiaris. In words: Effect on the transmembrane potential of dog Purkinje fibers paced at a basic cycle length of stimulation of 1000 ms, repolarization time to -60 mV at 3 uM concentration. Particulars: Canis lupus familiaris, Purkinje fiber. It counts as functional. In outline: as §1
Data set [4] is filed under the species Canis familiaris. The data set is described as follows: Effect on the transmembrane potential of dog Purkinje fibers paced at a basic cycle length of stimulation of 300 ms, repolarization time to -60 mV at 3 uM concentration. It counts as functional. Conditions: Canis lupus familiaris, Purkinje fiber. In outline:
as §1

For data set [5], the system named is Canis familiaris. In words: Effect on ventricular conduction time, after intravenous administration in open-chest anesthetized dogs at dose of 5.0 mg/kg. It counts as functional, Canis lupus familiaris, Cardiac ventricle.
For data set [6], the system named is Canis familiaris. In words: Effect on mean arterial pressure, after intravenous administration in open-chest anesthetized dogs at dose of 1.0 mg/kg. It counts as functional, Canis lupus familiaris, Artery.
Data set [7] has as its system Canis familiaris. The data set is described as follows: Effect on ventricular effective refractory period, after intravenous administration in open-chest anesthetized dogs at dose of 1.0 mg/kg. It counts as functional, Canis lupus familiaris, Cardiac ventricle. Put shortly: (§2)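 Mongrel dogs, pentobarbital-anesthetized (30 mg/kg iv plus 5 mg/kg per h), open chest. Compound given iv. Atrial and ventricular effective refractory periods and conduction times measured during pacing at 300 ms, along with heart rate and mean arterial pressure. Two doses per compound, chosen from dose-response runs. Values are % change from predrug, mean ± SE.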

In data set [8] the test system is Canis familiaris. The data set is described as follows: Effect on atrial effective refractory period, after intravenous administration in open-chest anesthetized dogs at dose of 5.0 mg/kg. It counts as functional, Canis lupus familiaris, Cardiac atrium.
Data set [9] relates to Canis familiaris. In words: Effect on heart rate, after intravenous administration in open-chest anesthetized dogs at dose of 1.0 mg/kg. It counts as functional, Canis lupus familiaris.
Data set [10] concerns Canis familiaris. The data set is described as follows: Effect on mean arterial pressure, after intravenous administration in open-chest anesthetized dogs at dose of 5.0 mg/kg. It counts as functional, Canis lupus familiaris, Artery.
The nature of data set [11]: Maximum rate of depolarization of the upstroke of the action potential at 3 uM concentration. Also on record: unit not given beside the values. In outline:
(§3)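 Purkinje fiber bundles from pentobarbital-anesthetized mongrel dogs, superfused at 37.5-38.0 °C with Tyrode's solution (95% O2-5% CO2, pH 7.3-7.4). Stimulation with 2.0 ms square pulses at 2× threshold. Fibers equilibrated at least 1 h before drug. Action potentials recorded at four to six sites, control vs drug, and averaged per fiber.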

The subject of data set [12] is Canis familiaris. In words: Effect on atrial effective refractory period, after intravenous administration in open-chest anesthetized dogs at dose of 1.0 mg/kg. It counts as functional, Canis lupus familiaris, Cardiac atrium.
In data set [13] the test system is Canis familiaris. The data set is described as follows: Effect on heart rate, after intravenous administration in open-chest anesthetized dogs at dose of 5.0 mg/kg. It counts as functional, Canis lupus familiaris.
In data set [14] the test system is Canis familiaris. In words: Effect on atrial conduction time, after intravenous administration in open-chest anesthetized dogs at dose of 5.0 mg/kg. It counts as functional, Canis lupus familiaris, Cardiac atrium.
Data set [15] concerns Canis familiaris. The data set is described as follows: Effect on atrial conduction time, after intravenous administration in open-chest anesthetized dogs at dose of 1.0 mg/kg. It counts as functional, Canis lupus familiaris, Cardiac atrium.
The test system of data set [16] is Canis familiaris. In words: Effect on ventricular conduction time, after intravenous administration in open-chest anesthetized dogs at dose of 1.0 mg/kg. It counts as functional, Canis lupus familiaris, Cardiac ventricle.
Data set [17] has as its system Canis familiaris. The data set is described as follows: Effect on ventricular effective refractory period, after intravenous administration in open-chest anesthetized dogs at dose of 5.0 mg/kg. It counts as functional, Canis lupus familiaris, Cardiac ventricle. Put shortly:
as §2

The test system of data set [18] is Canis familiaris. The data set is described as follows: Effect on atrial effective refractory period, after intravenous administration in open-chest anesthetized dogs at dose of 2.5 mg/kg. It counts as functional, Canis lupus familiaris, Cardiac atrium.
Data set [19] has as its system Canis familiaris. In words: Effect on ventricular conduction time, after intravenous administration in open-chest anesthetized dogs at dose of 2.5 mg/kg. It counts as functional, Canis lupus familiaris, Cardiac ventricle.
Data set [20] deals with Canis familiaris. The data set is described as follows: Effect on mean arterial pressure, after intravenous administration in open-chest anesthetized dogs at dose of 2.5 mg/kg. It counts as functional, Canis lupus familiaris, Artery.
Data set [21] has as its system Canis familiaris. In words: Effect on atrial conduction time, after intravenous administration in open-chest anesthetized dogs at dose of 2.5 mg/kg. It counts as functional, Canis lupus familiaris, Cardiac atrium.
Data set [22] concerns Canis familiaris. In words: Effect on heart rate, after intravenous administration in open-chest anesthetized dogs at dose of 2.5 mg/kg. It counts as functional, Canis lupus familiaris.
The test system of data set [23] is Canis familiaris. In words: Effect on ventricular effective refractory period, after intravenous administration in open-chest anesthetized dogs at dose of 2.5 mg/kg. It counts as functional, Canis lupus familiaris, Cardiac ventricle. In outline: as §2
Data set [24] is described as follows: Maximum rate of depolarization of the upstroke of the action potentia at 3 uM concentration. Put shortly: as §3

“And” between values parts separate entries of the source, which are not always exact repeats. Equal entries are not always repeated.

For `CNc1nc2ccccc2n1CCN(C)S(=O)(=O)c1ccc(NS(C)(=O)=O)cc1`, the figures for the APD60 in the data set listed under Canis familiaris [1] and in the data set listed under Canis familiaris [2] were 47 and 28, respectively.

As for `CN(CCNS(=O)(=O)c1ccc(NS(C)(=O)=O)cc1)c1nc2ccccc2n1C.Cl`, the APD60 is 50 in the data set filed under Canis familiaris [3] and 16 in the data set filed under Canis familiaris [4].

Regarding `CN(CCN(C)c1nc2ccccc2n1C)C(=O)c1ccc(NS(C)(=O)=O)cc1.Cl`, the Change is -6% in the data set with Canis familiaris [5]; 5% in the data set on Canis familiaris [6]; 10% with Canis familiaris [7]; 44% in the data set with Canis familiaris [8]; -6% in the data set on Canis familiaris [9]; -1% with Canis familiaris [10]. Also, the Change is recorded as 18% in the data set with Canis familiaris [12]; -27% in the data set on Canis familiaris [13]; -3% with Canis familiaris [14]; -1% in the data set with Canis familiaris [15]; -1% with Canis familiaris [16]; 24% in the data set with Canis familiaris [17]. Besides, the APD60 worked out at 65 in the data set filed under Canis familiaris [3] and 17 in the data set listed under Canis familiaris [4]. Moreover, the Vmax in data set [11] was -5 and -3.

`CC(C)NCC(O)c1ccc(NS(C)(=O)=O)cc1` (stereo unspecified) [SOTALOL]: the Change was -1% in the data set with Canis familiaris [5]; 42% in the data set on Canis familiaris [18]; 57% with Canis familiaris [8]; -1% in the data set on Canis familiaris [19]; -17% in the data set on Canis familiaris [10]; -28% in the data set on Canis familiaris [13]. The Change is given as -16% with Canis familiaris [20]; -7% in the data set on Canis familiaris [14]; -5% in the data set with Canis familiaris [21]; -27% in the data set with Canis familiaris [22]; 25% in the data set with Canis familiaris [17]; 19% with Canis familiaris [23]. For the same compound, the APD60 in the data set filed under Canis familiaris [1] was determined as 56; in the data set filed under Canis familiaris [2], 18.

Turning to `CN(CCN(C)c1ccc2ccccc2n1)C(=O)c1ccc(NS(C)(=O)=O)cc1`, the APD60 in the data set filed under Canis familiaris [1] stood at 36; in the data set filed under Canis familiaris [2], 17.

For the compound `CN(CCN(C)S(=O)(=O)c1ccc(NS(C)(=O)=O)cc1)c1ccc2ccccc2n1`, the APD60 came to 46 in the data set listed under Canis familiaris [1] and 20 in the data set listed under Canis familiaris [2].

`CS(=O)(=O)Nc1ccc(S(=O)(=O)NCCNc2ncccn2)cc1`: the APD60 was 24 in the data set filed under Canis familiaris [1] and -4 in the data set listed under Canis familiaris [2].

As to `CS(=O)(=O)Nc1ccc(S(=O)(=O)N2CCNc3nc4ccccc4n3CC2)cc1`, the results for the APD60 in the data set filed under Canis familiaris [1] and in the data set filed under Canis familiaris [2] were 42 and 24, respectively.

`CN(CCNc1nc2ccccc2n1C)S(=O)(=O)c1ccc(NS(C)(=O)=O)cc1.Cl`: the APD60 in the data set listed under Canis familiaris [3] turned out to be 67; in the data set listed under Canis familiaris [4], 19. Besides, the results for the Vmax in data set [11] and in [24] were 1 and 6, respectively.

As for `Cl.Cn1c(N2CCN(S(=O)(=O)c3ccc(NS(C)(=O)=O)cc3)CC2)nc2ccccc21`, the Change is on record as 2% in the data set on Canis familiaris [5]; 2% in the data set with Canis familiaris [6]; 13% in the data set with Canis familiaris [7]; 40% in the data set with Canis familiaris [8]; -17% in the data set with Canis familiaris [9]; 3% with Canis familiaris [10]. Further, the Change was 22% in the data set on Canis familiaris [12]; -37% in the data set on Canis familiaris [13]; -3% in the data set on Canis familiaris [14]; 3% in the data set with Canis familiaris [15]; -4% in the data set with Canis familiaris [16]; 25% in the data set with Canis familiaris [17]. Besides, the APD60 is 57 in the data set filed under Canis familiaris [3] and 36 in the data set listed under Canis familiaris [4].

For the compound `CN(CCN(C)S(=O)(=O)c1ccc(NS(C)(=O)=O)cc1)c1ncc2ccccc2n1`, the results for the APD60 in the data set filed under Canis familiaris [1] and in the data set listed under Canis familiaris [2] were 29 and 18, respectively.
